From ChEMBL document CHEMBL4699669, “Discovery of a Potent Adenine-Benzyltriazolo-Pleuromutilin Conjugate with Pronounced Antibacterial Activity against MRSA” (J Med Chem, 2020)
≈ marks a conversion by molar mass, not a printed value.

Experiments:
[1] = tested on: Caco-2; experiment: Cytotoxicity against differentiated human Caco2 cells assessed as increase in ATP level at 33 ug/ml incubated for 3 hrs by Cell-titer Glo assay; format: cell-based; details: caco-2, 3 h, dose 33 µg/ml
Procedure, shortened: (§1)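 Cells rinsed of growth medium, then exposed 3 h at 37 °C, 220 rpm, light-protected, to compound in HBSS with 10 mM HEPES, pH 7.4 (final DMSO <1% at top concentrations). Plates equilibrated 10 min at rt, CellTiter-Glo 2.0 added, mixed 2 min, signal stabilized 10 min. Luminescence (ATP) normalized to HBSS-only control cells. Mean ± SD of 3 wells, one passage.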

[2] = tested on: Staphylococcus epidermidis; experiment: Antibacterial activity against methicilin-resistant Staphylococcus epidermis 933010 incubated for 20 to 24 hrs by microbroth dilution assay; format: functional; details: time hrs 20-24
Procedure, shortened: (§2)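 Broth microdilution per EUCAST in Mueller-Hinton broth. Inoculum 5.0·10^5 CFU/mL, prepared from overnight single-colony cultures at OD600 0.1 then diluted 100x. Final compound concentrations 0.015–16 µg/mL. Incubation at 37 °C for 20–24 h, protected from light. MIC is the lowest concentration with no visible growth. Each replicate uses three cultures; n = 2–3.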

[3] = tested on: Staphylococcus aureus; experiment: Antibacterial activity against methicilin-resistant Staphylococcus aureus 52518 incubated for 20 to 24 hrs by microbroth dilution assay; format: functional; details: time hrs 20-24; procedure, shortened: as §2
[4] = tested on: Staphylococcus aureus; experiment: Antibacterial activity against methicilin-resistant Staphylococcus aureus 55508 incubated for 20 to 24 hrs by microbroth dilution assay; format: functional; details: time hrs 20-24; procedure, shortened: as §2
[5] = tested on: Staphylococcus aureus; experiment: Antibacterial activity against methicilin-resistant Staphylococcus aureus USA300 FPR3757 incubated for 20 to 24 hrs by microbroth dilution assay; format: functional; details: time hrs 20-24; procedure, shortened: as §2
[6] = tested on: Staphylococcus aureus; experiment: Antibacterial activity against methicilin-resistant Staphylococcus aureus 4828 incubated for 20 to 24 hrs by microbroth dilution assay; format: functional; details: time hrs 20-24; procedure, shortened: as §2
[7] = tested on: Caco-2; experiment: Cytotoxicity against differentiated human Caco2 cells assessed as ATP level at 33 ug/ml incubated for 3 hrs by Cell-titer Glo assay; format: cell-based; details: caco-2, 3 h, dose 33 µg/ml; procedure, shortened: as §1
[8] = tested on: Staphylococcus aureus; experiment: Antibacterial activity against methicilin-resistant Staphylococcus aureus USA300 FPR3757 incubated for 20 hrs by microbroth dilution assay; format: functional
Procedure, shortened: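 MBC determined from a completed MIC replicate (MRSA USA300 FPR3757, Mueller-Hinton, 5.0·10^5 CFU/mL). […] MBC is the lowest concentration giving a 99.9% reduction of the starting inoculum; n = 3.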

[9] = tested on: Caco-2; experiment: Cytotoxicity against human Caco2 cells assessed as cell viability at 33 ug/ml incubated for 3 hrs by MTT assay; format: cell-based; details: caco-2, 3 h, dose 33 µg/ml
Procedure, shortened: (§3)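 Undifferentiated Caco-2 cells, medium aspirated, treated 3 h at 37 °C, 220 rpm with compound in HEPES-buffered HBSS (HBSS alone as negative control, SDS as positive control). MTT then added (final 0.5 mg mL⁻¹) for 2 h more. Formazan dissolved overnight at 4 °C in 10 mM HCl/50% isobutanol/10% SDS. Mean ± SD of 3 wells, one passage.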

[10] = tested on: Caco-2; experiment: Cytotoxicity against differentiated human Caco2 cells assessed as increase in ATP level at 100 ug/ml incubated for 3 hrs by Cell-titer Glo assay; format: cell-based; details: caco-2, 3 h, dose 100 µg/ml; procedure, shortened: as §1
[11] = tested on: Caco-2; experiment: Cytotoxicity against human Caco2 cells assessed as cell viability at 100 ug/ml incubated for 3 hrs by MTT assay; format: cell-based; details: caco-2, 3 h, dose 100 µg/ml; procedure, shortened: as §3
[12] = Cytotoxicity against human PC3 cells assessed as decrease in ATP level at 100 ug/ml incubated for 3 hrs by Cell-titer Glo assay relative to control; format: cell-based, PC-3; details: at 100 µg/mL, read-out: INH; procedure, shortened: as §1
[13] = tested on: Caco-2; experiment: Cytotoxicity against undifferentiated human Caco2 cells assessed as ATP level at 100 ug/ml incubated for 3 hrs by Cell-titer Glo assay; format: cell-based; details: caco-2, 3 h, dose 100 µg/ml; procedure, shortened: as §1

Row | Compound | Activity [1] | MIC [2] [µg/mL] | MIC [3] [µg/mL] | MIC [4] [µg/mL] | MIC [5] [µg/mL] | MIC [6] [µg/mL] | Activity [7] | MBC [8] [µg/mL] | Activity [9] | Activity [10] | Activity [11] | cytotoxicity at 3 h, 100 ug/ml [12] [%] | Activity [13]
1 | C=C[C@]1(C)C[C@@H](OC(=O)CS[C@@H]2C[C@H]3CC[C@@H](C2)N3C)[C@]2(C)[C@H](C)CC[C@]3(CCC(=O)[C@H]32)[C@@H](C)[C@@H]1O [RETAPAMULIN] | Toxic | 0.5 (≈ 0.966 µM) | 0.12 (≈ 0.232 µM) | 0.25 (≈ 0.483 µM) | 0.25 (≈ 0.483 µM) | 0.25 (≈ 0.483 µM) | Non-Toxic | > 2 | Non-Toxic |  |  |  | 
2 | C=C[C@]1(C)C[C@@H](OC(=O)CSC(C)(C)CNC(=O)[C@H](N)C(C)C)[C@]2(C)[C@H](C)CC[C@]3(CCC(=O)[C@H]32)[C@@H](C)[C@@H]1O [VALNEMULIN] |  | 0.25 (≈ 0.443 µM) | 0.06 (≈ 0.106 µM) | 0.12 (≈ 0.212 µM) | 0.06 (≈ 0.106 µM) | 0.06 (≈ 0.106 µM) |  | 0.12 (≈ 0.212 µM) |  | Toxic | Non-Toxic | 22 | Non-Toxic
